According to ChEMBL document CHEMBL1153117, “Synthesis of substituted aryloxy alkyl and aryloxy aryl alkyl imidazoles as antileishmanial agents” (Bioorg Med Chem Lett, 2010):
Values after ≈ are worked out from the molar mass of the structure shown.

What was measured:
[1] = Cytotoxicity against mouse J774A1 cells by MTT assay; assay type: cell-based, J774.A1
In short: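 Mouse macrophage line J-774-A-1 tested for cytotoxicity. Viability was read by MTT assay. CC50 (µg/mL) was estimated by the Huber and Koella method.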

[2] = (§1) Selectivity index, ratio of CC50 for mouse J774A1 cells to IC50 for Leishmania donovani amastigotes; assay type: functional, J774.A1
In short: (§2)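 Computed as CC50 in the J-774-A-1 macrophage MTT assay divided by anti-amastigote IC50. The IC50 came from a four-parameter Hill fit of the concentration–response curve.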

[3] = system: Leishmania donovani; assay: Antileishmanial activity against Leishmania donovani promastigotes at 10 ug/mL; assay type: functional
In short: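 L. donovani promastigotes exposed in vitro to 10 µg/mL. Result expressed as percent inhibition.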

[4] = system: Leishmania donovani; assay: Antileishmanial activity against Leishmania donovani amastigotes; assay type: functional, organism-based
In short: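 Intracellular L. donovani amastigotes tested in vitro, with sodium stibogluconate, pentamidine and amphotericin B as controls. IC50 (µg/mL) was obtained by nonlinear regression of the concentration–response curve using the four-parameter Hill equation.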

[5] = system: Leishmania donovani; assay: Antileishmanial activity against Leishmania donovani infected in hamster assessed inhibition of parasite growth at 20 mg/kg; assay type: functional, organism-based; set-up: dose 20 mg/kg
[6] = system: J774.A1; assay: as §1; assay type: functional; in short: as §2
[7] = system: Leishmania donovani; assay: Antileishmanial activity against Leishmania donovani infected in hamster assessed inhibition of parasite growth at 50 mg/kg, ip for 10 days; assay type: functional; details: 240 h, route intraperitoneal
In short: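 Hamster model (Mesocricetus auratus) infected with L. donovani. Dosed intraperitoneally at 50 mg/kg × 10. Read-out was percent inhibition of parasite growth.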

[8] = system: Leishmania donovani; assay: Antileishmanial activity against Leishmania donovani infected in hamster assessed inhibition of parasite growth at 40 mg/kg; assay type: functional
[9] = system: Leishmania donovani; assay: Antileishmanial activity against Leishmania donovani infected in hamster assessed inhibition of parasite growth at 8 mg/kg, iv for 5 days; assay type: functional; details: 120 h
[10] = system: Leishmania donovani; assay: Antileishmanial activity against Leishmania donovani promastigotes; assay type: functional, organism-based
[11] = Leishmania donovani, read-out: IC50

| Compound | IC50 [4, 11] [µg/mL] | IC50 [4] | IC50 [10] [µg/mL] | CC50 [1] [µg/mL] | Ratio CC50/IC50 [2] | inhibition at 10 µg/mL [3] [%] | inhibition [5] [%] | Ratio CC50/IC50 [6] | inhibition in vivo at 50 mg/kg [7] [%] | inhibition in vivo at 40 mg/kg [8] [%] | inhibition in vivo at 8 mg/kg [9] [%] |
| --- | --- | --- | --- | --- | --- | --- | --- | --- | --- | --- | --- |
| sodium stibogluconate |  |  |  |  |  |  | 84.1 | 6.38 |  |  |  |
| N=C(N)c1ccc(OCCCCCOc2ccc(C(=N)N)cc2)cc1 [PENTAMIDINE] | 12.1 (≈ 35.6 µM) |  |  |  |  |  |  |  |  | 92 |  |
| CC(CCn1ccnc1)Oc1ccc([N+](=O)[O-])cc1C(F)(F)F (stereo unspecified) | 9.97 (≈ 30.3 µM) |  |  | 7.73 (≈ 23.5 µM) | 0.97 | 100 |  |  |  |  |  |
| FC(F)(F)c1ccc(OC(CCn2ccnc2)c2ccccc2)cc1 (stereo unspecified) | 0.47 (≈ 1.36 µM) |  |  | 17.2 (≈ 49.8 µM) | 36.68 | 100 |  |  | 60 |  |  |
| O=[N+]([O-])c1ccc(OC(CCn2ccnc2)c2ccccc2)c(F)c1 (stereo unspecified) | 2.83 (≈ 8.29 µM) |  |  | 25.1 (≈ 73.5 µM) | 8.86 | 96.3 |  |  |  |  |  |
| CC(CCn1ccnc1)Oc1ccc([N+](=O)[O-])cc1 (stereo unspecified) |  | Not Active |  | 24.1 (≈ 92.2 µM) |  | 100 |  |  |  |  |  |
| C[C@@H](Cn1ccnc1)[C@@H](Oc1ccc(C(F)(F)F)cc1)c1ccccc1 (relative stereo) | 1.85 (≈ 5.13 µM) |  |  | 21.7 (≈ 60.3 µM) | 11.75 | 100 |  |  |  |  |  |
| CC(CCn1ccnc1)Oc1ccc(C(F)(F)F)cc1 (stereo unspecified) | 8.08 (≈ 28.4 µM) |  |  | 7.5 (≈ 26.4 µM) | 0.88 | 100 |  |  |  |  |  |
| CC(CCn1ccnc1)Oc1ccc([N+](=O)[O-])cc1F (stereo unspecified) |  | Not Active |  | 15 (≈ 53.7 µM) |  | 100 |  |  |  |  |  |
| FC(F)(F)c1ccc(OC(Cn2ccnc2)c2ccccc2)cc1 (stereo unspecified) | 2.05 (≈ 6.17 µM) |  |  | 28.4 (≈ 85.6 µM) | 13.85 | 98.6 |  |  | 46 |  |  |
| C[C@@H]1[C@H](O)[C@@H](C)/C=C/C=C/C=C/C=C/C=C/C=C/C=C/[C@H](O[C@@H]2O[C@H](C)[C@@H](O)[C@H](N)[C@@H]2O)C[C@@H]2O[C@](O)(C[C@@H](O)C[C@@H](O)[C@H](O)CC[C@@H](O)C[C@@H](O)CC(=O)O[C@H]1C)C[C@H](O)[C@H]2C(=O)O [AMPHOTERICIN B] | 0.05 (≈ 0.0541 µM) |  | 0.008 (≈ 0.00866 µM) | 7.24 (≈ 7.83 µM) | 144.8 |  |  |  |  |  | 92.2 |

Second part, led by results:

| IC50 [4, 11] [µg/mL] | IC50 [4] | IC50 [10] [µg/mL] | Compound | CC50 [1] [µg/mL] | Ratio CC50/IC50 [2] | inhibition at 10 µg/mL [3] [%] | inhibition [5] [%] | Ratio CC50/IC50 [6] | inhibition in vivo at 50 mg/kg [7] [%] | inhibition in vivo at 40 mg/kg [8] [%] | inhibition in vivo at 8 mg/kg [9] [%] |
| --- | --- | --- | --- | --- | --- | --- | --- | --- | --- | --- | --- |
| 8.43 (≈ 32.3 µM) |  |  | CC(CCn1ccnc1)Oc1ccccc1[N+](=O)[O-] (stereo unspecified) | > 100 | >11.86 | 100 |  |  |  |  |  |
| 0.56 (≈ 1.55 µM) |  |  | FC(F)(F)c1ccc(OC(COc2ccccc2)Cn2ccnc2)cc1 (stereo unspecified) | 17.9 (≈ 49.3 µM) | 31.89 | 100 |  |  | 58 |  |  |
| 4.82 (≈ 14.2 µM) |  |  | O=[N+]([O-])c1ccccc1OC(COc1ccccc1)Cn1ccnc1 (stereo unspecified) | 36.2 (≈ 107 µM) | 7.51 | 95.5 |  |  |  |  |  |
| 2.25 (≈ 7.27 µM) |  |  | O=[N+]([O-])c1ccccc1OC(Cn1ccnc1)c1ccccc1 (stereo unspecified) | 25.1 (≈ 81.3 µM) | 11.17 | 97.5 |  |  |  |  |  |
| 3.71 (≈ 12 µM) |  |  | O=[N+]([O-])c1ccc(OC(Cn2ccnc2)c2ccccc2)cc1 (stereo unspecified) | 25.2 (≈ 81.5 µM) | 6.79 | 95.5 |  |  |  |  |  |
| 2.27 (≈ 6.73 µM) |  |  | C[C@@H](Cn1ccnc1)[C@@H](Oc1ccccc1[N+](=O)[O-])c1ccccc1 (relative stereo) | 22.1 (≈ 65.7 µM) | 9.75 | 95 |  |  |  |  |  |
| 0.48 (≈ 1.48 µM) |  |  | O=[N+]([O-])c1ccccc1OC(CCn1ccnc1)c1ccccc1 (stereo unspecified) | 18 (≈ 55.5 µM) |  | 100 |  |  | 52 |  |  |
| 5.62 (≈ 16.6 µM) |  |  | O=[N+]([O-])c1ccc(OC(COc2ccccc2)Cn2ccnc2)cc1 (stereo unspecified) | 28.1 (≈ 82.9 µM) | 5 | 93.8 |  |  |  |  |  |
| 3.82 (≈ 11.8 µM) |  |  | O=[N+]([O-])c1ccc(OC(CCn2ccnc2)c2ccccc2)cc1 (stereo unspecified) | 25.1 (≈ 77.6 µM) | 6.57 | 99 |  |  |  |  |  |
| 5.13 (≈ 14.4 µM) |  |  | O=[N+]([O-])c1ccc(OC(COc2ccccc2)Cn2ccnc2)c(F)c1 (stereo unspecified) | 29.6 (≈ 82.8 µM) | 5.76 | 98.2 |  |  |  |  |  |
| 2.76 (≈ 8.43 µM) |  |  | O=[N+]([O-])c1ccc(OC(Cn2ccnc2)c2ccccc2)c(F)c1 (stereo unspecified) | 21.2 (≈ 64.9 µM) | 7.69 | 94.6 |  |  |  |  |  |
